Measurements taken from PMC3115441 (Chemical biology & drug design, 2011).
“Also recorded” adds a separate entry of the source. Read-outs that look alike come from different tables or passages of the source.

Legend:
[1] = system: PCP site of the NMDA receptor complex; test: [3H]; assay type: binding, rat; settings: for % inhibition of 1 nM [3H] (+)-MK-801: compound at 10 μM (10,000 nM); for IC50: rat forebrain homogenate, 1 nM (+)-[3H]MK-801; for Ki: read-out: NMDA affinity Ki, calculated by Cheng and Prusoff equation
How it was run: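 Washed rat forebrain homogenate (30 ug/mL protein) in 10 mM HEPES, pH 7.4, with 1 nM (+)-[3H]MK-801, 100 uM glutamate, 30 uM glycine and varied competitor concentrations. Nonspecific binding was set with 30 uM (+)-MK-801. Incubation ran 2 h at room temperature, then vacuum filtration onto GF/B filters, three buffer washes and scintillation counting.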

Serotonin 2A (5-HT2A) = Serotonin 2A (5-HT2A) (Homo sapiens, UniProt P28223); test: NIMH-PDSP radioligand binding, 5-HT2A
Dopamine 1 (D1) = Dopamine 1 (D1) (Homo sapiens, UniProt P21728); test: NIMH-PDSP radioligand binding, D1
Dopamine 2 (D2) = Dopamine 2 (D2) (Homo sapiens, UniProt P14416); test: NIMH-PDSP radioligand binding, D2
[2] = target: Dopamine Transporter (DAT) (Homo sapiens, UniProt Q01959); test: NIMH-PDSP radioligand binding, DAT
[3] = target: κ- opioid receptors (KOR) (Rattus norvegicus, UniProt P34975); test: NIMH-PDSP radioligand binding, KOR
[4] = target: μ- opioid receptors (MOR) (Homo sapiens, UniProt P35372); test: NIMH-PDSP radioligand binding, MOR
[5] = target: Norepinephrine Transporter (NET) (Homo sapiens, UniProt P23975); test: NIMH-PDSP radioligand binding, NET
[6] = target: Serotonin Transporter (SERT) (Homo sapiens, UniProt P31645); test: NIMH-PDSP radioligand binding, SERT
Sigma1 = Sigma1 (Rattus norvegicus, UniProt Q9R0C9); test: NIMH-PDSP radioligand binding, Sigma-1
Sigma2 = target: T1, Sigma2 (Rattus norvegicus, UniProt Q5U3Y7); test: NIMH-PDSP radioligand binding, Sigma-2
T1 sequence (Q5U3Y7 1-176): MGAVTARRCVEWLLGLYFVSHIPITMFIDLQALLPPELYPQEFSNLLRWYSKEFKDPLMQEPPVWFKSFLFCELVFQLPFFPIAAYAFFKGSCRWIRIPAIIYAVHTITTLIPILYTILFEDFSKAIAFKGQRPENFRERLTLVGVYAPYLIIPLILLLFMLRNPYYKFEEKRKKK

MES-induced seizures [7] = test: Maximal electroshock; assay type: in vivo, mice; settings: for MES (30) N/F, animals active over tested: 30 mg/kg i.p.; for MES (100) N/F, animals active over tested: 100 mg/kg i.p.
How it was run: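 Mice received test compound i.p. at 30, 100 or 300 mg/kg in 0.01 ml/g and were tested at various intervals after dosing. Corneal electrodes primed with 0.5% tetracaine HCl electrolyte delivered 60 Hz alternating current, 50 mA, for 0.2 s. An animal counted as protected when the hindlimb tonic extensor component was abolished. Results are scored as animals protected over tested.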

[8] = system: Metrazol-induced clonic seizures; test: Subcutaneous Metrazol seizure threshold test; assay type: in vivo, mice; settings: for scMET (30) N/F, animals active over tested: 30 mg/kg; for scMET (100) N/F, animals active over tested: 100 mg/kg; for scMET (300) N/F, animals active over tested: 300 mg/kg
mice = test: Acute toxicity, minimal motor impairment; assay type: in vivo; settings: for TOX (30) N/F, animals toxic over tested: 30 mg/kg
6HZ = 6HZ test; assay type: in vivo; settings: 50 mg/kg, 0.5 h
MES-induced seizures [9] = test: Anticonvulsant protection test in rats; assay type: in vivo; settings: 30 mg/kg
How it was run: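 Rats were dosed orally at 30 mg/kg in 0.04 ml/10 g. Corneal electrodes primed with 0.5% tetracaine HCl electrolyte delivered 60 Hz alternating current, 150 mA, for 0.2 s. Protection meant abolition of the hindlimb tonic extensor component of the seizure.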

rats = test: Acute toxicity, minimal motor impairment in rats; assay type: in vivo; settings: 30 mg/kg
[10] = system: PCP site of the NMDA receptor complex; settings: ref [39], [40]; cited from earlier work
[11] = read-out: 5HT2A binding affinity, Human Cloned, hot ligand Ketanserin
[12] = read-out: D1 binding affinity, Human Cloned, hot ligand SCH23390
[13] = read-out: D2 binding affinity, Human Cloned, hot ligand N-Methylspiperone
[14] = read-out: DAT binding affinity, Human Cloned, hot ligand WIN35428
[15] = read-out: KOR binding affinity, Rat Cloned, hot ligand U69593
[16] = read-out: MOR binding affinity, Human Cloned, hot ligand DAMGO
[17] = read-out: NET binding affinity, Human Cloned, hot ligand Nisoxetine
[18] = read-out: SERT binding affinity, Human Cloned, hot ligand Citalopram
[19] = read-out: Sigma 1 binding affinity, Rat Brain, hot ligand Pentazocine(+)
[20] = read-out: Sigma 2 binding affinity, Rat C12, hot ligand DTG

Sequence of Serotonin 2A (5-HT2A) (P28223 whole entry): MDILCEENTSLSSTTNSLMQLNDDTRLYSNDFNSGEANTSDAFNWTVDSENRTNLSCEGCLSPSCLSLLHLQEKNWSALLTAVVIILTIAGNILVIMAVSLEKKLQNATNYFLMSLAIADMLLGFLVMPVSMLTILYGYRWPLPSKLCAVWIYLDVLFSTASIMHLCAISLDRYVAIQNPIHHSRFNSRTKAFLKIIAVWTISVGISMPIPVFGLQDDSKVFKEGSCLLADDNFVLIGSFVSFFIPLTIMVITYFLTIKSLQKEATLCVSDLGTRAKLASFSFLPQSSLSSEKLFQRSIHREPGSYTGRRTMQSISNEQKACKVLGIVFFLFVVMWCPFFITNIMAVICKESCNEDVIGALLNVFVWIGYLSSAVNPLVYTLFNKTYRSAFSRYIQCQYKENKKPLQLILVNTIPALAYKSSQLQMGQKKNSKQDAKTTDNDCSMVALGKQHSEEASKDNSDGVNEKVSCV
Sequence of Dopamine 2 (D2) (P14416 whole entry): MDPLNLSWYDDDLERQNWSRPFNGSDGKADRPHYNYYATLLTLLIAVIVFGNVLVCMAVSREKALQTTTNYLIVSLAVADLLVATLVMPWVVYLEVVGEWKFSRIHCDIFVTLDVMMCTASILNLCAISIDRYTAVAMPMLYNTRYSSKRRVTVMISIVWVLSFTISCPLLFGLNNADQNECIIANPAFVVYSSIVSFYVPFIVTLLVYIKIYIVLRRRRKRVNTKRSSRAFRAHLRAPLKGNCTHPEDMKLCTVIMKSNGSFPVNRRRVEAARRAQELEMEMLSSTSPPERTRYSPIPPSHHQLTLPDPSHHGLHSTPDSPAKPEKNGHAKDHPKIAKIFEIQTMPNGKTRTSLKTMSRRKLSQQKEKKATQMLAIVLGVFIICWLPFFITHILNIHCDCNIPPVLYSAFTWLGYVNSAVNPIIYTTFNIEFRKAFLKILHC
Sequence of Sigma1 (Q9R0C9 whole entry): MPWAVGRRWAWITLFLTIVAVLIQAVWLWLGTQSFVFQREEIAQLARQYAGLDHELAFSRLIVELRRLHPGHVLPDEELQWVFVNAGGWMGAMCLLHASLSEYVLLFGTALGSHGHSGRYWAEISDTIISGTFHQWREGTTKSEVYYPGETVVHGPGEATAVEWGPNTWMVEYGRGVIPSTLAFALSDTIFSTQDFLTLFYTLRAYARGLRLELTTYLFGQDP
Sequence of κ- opioid receptors (KOR) (P34975 whole entry): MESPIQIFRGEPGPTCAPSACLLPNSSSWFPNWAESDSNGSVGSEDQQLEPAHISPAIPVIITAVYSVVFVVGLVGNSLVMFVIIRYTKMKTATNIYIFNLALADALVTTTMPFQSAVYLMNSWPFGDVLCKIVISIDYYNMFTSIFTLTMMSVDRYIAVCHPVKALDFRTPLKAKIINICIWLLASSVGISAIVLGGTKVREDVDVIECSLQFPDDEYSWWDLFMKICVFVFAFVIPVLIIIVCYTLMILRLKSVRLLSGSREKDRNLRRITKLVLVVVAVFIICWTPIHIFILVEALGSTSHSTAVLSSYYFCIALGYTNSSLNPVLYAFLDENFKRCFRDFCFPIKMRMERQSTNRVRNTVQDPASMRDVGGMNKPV
Sequence of Norepinephrine Transporter (NET) (P23975 whole entry): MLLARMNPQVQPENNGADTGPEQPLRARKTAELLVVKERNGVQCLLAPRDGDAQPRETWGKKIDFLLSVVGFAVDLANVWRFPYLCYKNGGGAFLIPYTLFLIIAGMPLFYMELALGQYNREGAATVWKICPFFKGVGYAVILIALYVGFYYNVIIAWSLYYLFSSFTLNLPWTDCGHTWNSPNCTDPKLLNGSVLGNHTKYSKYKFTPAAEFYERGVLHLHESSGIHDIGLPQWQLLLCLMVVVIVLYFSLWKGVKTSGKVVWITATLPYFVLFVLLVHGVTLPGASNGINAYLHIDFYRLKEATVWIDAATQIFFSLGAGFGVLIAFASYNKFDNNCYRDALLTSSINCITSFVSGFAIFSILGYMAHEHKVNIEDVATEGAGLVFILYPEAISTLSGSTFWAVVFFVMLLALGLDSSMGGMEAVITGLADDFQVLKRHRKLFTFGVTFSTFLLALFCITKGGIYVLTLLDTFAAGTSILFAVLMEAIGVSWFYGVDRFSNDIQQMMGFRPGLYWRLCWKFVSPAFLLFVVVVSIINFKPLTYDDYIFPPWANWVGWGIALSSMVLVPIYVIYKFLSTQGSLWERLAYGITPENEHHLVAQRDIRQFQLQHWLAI
Sequence of Serotonin Transporter (SERT) (P31645 whole entry): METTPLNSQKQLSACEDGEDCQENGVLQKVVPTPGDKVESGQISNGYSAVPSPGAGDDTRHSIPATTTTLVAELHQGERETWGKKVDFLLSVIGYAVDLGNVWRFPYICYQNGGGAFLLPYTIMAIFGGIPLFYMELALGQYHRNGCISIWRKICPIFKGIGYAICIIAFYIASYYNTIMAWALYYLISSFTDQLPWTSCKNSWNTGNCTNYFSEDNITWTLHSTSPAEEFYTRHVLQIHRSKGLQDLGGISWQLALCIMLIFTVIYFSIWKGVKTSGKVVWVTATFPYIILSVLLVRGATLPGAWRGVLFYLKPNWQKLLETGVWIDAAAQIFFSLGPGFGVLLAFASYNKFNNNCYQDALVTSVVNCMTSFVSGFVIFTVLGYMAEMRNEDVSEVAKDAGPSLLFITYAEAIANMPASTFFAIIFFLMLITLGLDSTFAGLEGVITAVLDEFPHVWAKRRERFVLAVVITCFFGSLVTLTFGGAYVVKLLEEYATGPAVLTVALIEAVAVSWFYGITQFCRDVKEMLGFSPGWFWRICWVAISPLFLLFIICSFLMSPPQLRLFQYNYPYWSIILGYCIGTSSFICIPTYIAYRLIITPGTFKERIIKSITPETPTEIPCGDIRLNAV
Sequence of Dopamine 1 (D1) (P21728 whole entry): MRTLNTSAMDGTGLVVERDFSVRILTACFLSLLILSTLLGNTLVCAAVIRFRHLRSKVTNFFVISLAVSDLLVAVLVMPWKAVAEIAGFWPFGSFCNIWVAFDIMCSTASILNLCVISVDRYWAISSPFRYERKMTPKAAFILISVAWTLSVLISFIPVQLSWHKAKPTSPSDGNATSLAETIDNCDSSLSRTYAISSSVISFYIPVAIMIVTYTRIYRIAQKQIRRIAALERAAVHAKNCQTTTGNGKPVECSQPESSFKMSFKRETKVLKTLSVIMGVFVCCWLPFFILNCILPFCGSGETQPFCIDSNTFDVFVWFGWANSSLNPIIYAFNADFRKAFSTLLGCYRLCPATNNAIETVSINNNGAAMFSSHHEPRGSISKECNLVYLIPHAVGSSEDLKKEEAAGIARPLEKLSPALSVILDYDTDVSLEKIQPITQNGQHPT
Sequence of Dopamine Transporter (DAT) (Q01959 whole entry): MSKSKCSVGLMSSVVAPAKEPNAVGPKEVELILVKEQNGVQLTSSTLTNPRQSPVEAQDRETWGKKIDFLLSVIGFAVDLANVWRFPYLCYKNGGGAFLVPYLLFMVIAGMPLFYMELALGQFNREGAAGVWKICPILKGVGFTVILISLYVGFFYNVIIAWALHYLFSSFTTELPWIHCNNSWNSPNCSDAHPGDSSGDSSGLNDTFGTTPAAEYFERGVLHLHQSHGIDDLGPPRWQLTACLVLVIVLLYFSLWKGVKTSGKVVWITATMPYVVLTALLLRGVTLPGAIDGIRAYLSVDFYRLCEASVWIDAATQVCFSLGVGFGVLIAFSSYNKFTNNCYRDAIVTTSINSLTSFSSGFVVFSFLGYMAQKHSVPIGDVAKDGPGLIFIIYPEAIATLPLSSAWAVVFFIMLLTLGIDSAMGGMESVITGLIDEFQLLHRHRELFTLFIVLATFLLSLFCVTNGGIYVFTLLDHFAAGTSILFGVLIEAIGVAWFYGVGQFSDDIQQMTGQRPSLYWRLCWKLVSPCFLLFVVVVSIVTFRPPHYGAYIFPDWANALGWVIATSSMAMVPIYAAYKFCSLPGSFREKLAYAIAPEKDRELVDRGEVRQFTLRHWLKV
Sequence of μ- opioid receptors (MOR) (P35372 whole entry): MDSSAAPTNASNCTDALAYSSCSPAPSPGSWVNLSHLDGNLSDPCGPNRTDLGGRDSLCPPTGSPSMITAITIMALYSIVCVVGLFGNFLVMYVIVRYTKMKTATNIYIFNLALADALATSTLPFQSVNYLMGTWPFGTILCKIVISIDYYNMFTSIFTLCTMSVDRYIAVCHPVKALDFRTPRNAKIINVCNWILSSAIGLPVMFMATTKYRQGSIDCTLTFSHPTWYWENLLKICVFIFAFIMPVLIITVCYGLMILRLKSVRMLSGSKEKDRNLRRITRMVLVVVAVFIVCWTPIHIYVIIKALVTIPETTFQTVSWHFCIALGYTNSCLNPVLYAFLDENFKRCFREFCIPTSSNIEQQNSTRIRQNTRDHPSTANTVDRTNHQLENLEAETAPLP

| Compound | Ki (Serotonin 2A (5-HT2A); [11]) [µM] | Ki (Dopamine 1 (D1); [12]) [µM] | Ki (Dopamine 2 (D2); [13]) [µM] | Ki [2, 14] [µM] | Ki [3, 15] [µM] | Ki [4, 16] [µM] | MES (30) N/F, animals active over tested (MES-induced seizures [7]; 0.5 h) | MES (30) N/F, animals active over tested (MES-induced seizures [7]; 4.0 h) | MES (100) N/F, animals active over tested (MES-induced seizures [7]; 0.5 h) | MES (100) N/F, animals active over tested (MES-induced seizures [7]; 4.0 h) | scMET (30) N/F, animals active over tested ([8]; 0.5 h) | scMET (30) N/F, animals active over tested ([8]; 4.0 h) | scMET (100) N/F, animals active over tested ([8]; 0.5 h) | scMET (100) N/F, animals active over tested ([8]; 4.0 h) | TOX comments (mice; 300 mg/kg, 0.5 h) | TOX (30) N/F, animals toxic over tested (mice; rotorod, 0.5 h) | TOX (30) N/F, animals toxic over tested (mice; rotorod, 4.0 h) | TOX (100) N/F, animals toxic over tested (mice; rotorod, 100 mg/kg, 0.5 h) | TOX (100) N/F, animals toxic over tested (mice; rotorod, 100 mg/kg, 4.0 h) | TOX (300) N/F, animals toxic over tested (mice; rotorod, 300 mg/kg, 0.5 h) | also measured |
| --- | --- | --- | --- | --- | --- | --- | --- | --- | --- | --- | --- | --- | --- | --- | --- | --- | --- | --- | --- | --- | --- |
| Fc1ccc(C2(NCCN3CCCCC3)CC3CCC2C3)cc1 (stereo not shown) [Compound 5b] | 8.82 | > 10 | > 10 | 1.23 | 3.55 | > 10 | 0/1 0/1 | 0/1 0/1 | 2/3 | 0/3 | 0/1 0/1 | 0/1 0/1 | 0/1 0/1 | 0/1 0/1 | Death | 0/4 | 0/2 | 3/8 | 0/4 | 4/4 / | affinity for NMDA (in words) [1]: did not exhibit significant affinity; Ki [5, 17]: > 10 µM; Ki [6, 18]: > 10 µM; Ki (Sigma1; [19]): > 10 µM; Ki (Sigma2; [20]): > 10 µM; MES neuroprotective activity (in words) (MES-induced seizures [7]; mouse, in vivo): displayed MES neuroprotective activity; TOX comments (mice; 50 mg/kg, 0.25 h): Clonic seizures; TOX comments (mice; 100 mg/kg, 0.5 h): Clonic seizures; TOX (65) N/F, animals toxic over tested (mice; rotorod, 65 mg/kg, 0.5 h): 2/4; 6HZ (50), animals active over tested (6HZ): 0/4; protection in rats (in words) (MES-induced seizures [9]): did not display any protection; toxicity in rats (in words) (rats): did not display any protection or toxicity |
| c1ccc(C2(NCCN3CCCC3)CC3CCC2C3)cc1 (stereo not shown) [Compound 5e, 2-Phenyl-N-(2-(pyrrolidin-1-yl)ethyl) bicyclo[2.2.1]heptan-2-amine] | – | – | – | – | – | – | 0/1 0/1 | 0/1 0/1 | 0/3 0/3 | 0/3 0/3 | 0/1 0/1 | 0/1 0/1 | 0/1 0/1 | 0/1 0/1 | Diarrhea; also recorded: Unable to grasp rotorod; also recorded: Death | 0/4 | 0/2 | 0/8 | 0/4 | 4/4 / | % inhibition of 1 nM [3H] (+)-MK-801 [1]: greater than 90%; IC50 [1]: 8.48 ± 3.11 µM; Ki [1]: 5.67 µM; Ki (Serotonin 2A (5-HT2A)): > 10 µM; Ki (Dopamine 1 (D1)): > 10 µM; Ki (Dopamine 2 (D2)): > 10 µM; Ki [2]: 3.62 µM; Ki [3]: 4.51 µM; Ki [4]: > 10 µM; Ki [5]: > 10 µM; Ki [6]: > 10 µM; Ki (Sigma1): > 10 µM; Ki (Sigma2): > 10 µM; MES protection (in words) (MES-induced seizures [7]; 100 mg/kg): all protective in the MES test at the dose of 100 mg/kg except for compound 5e; scMET (300) N/F, animals active over tested ([8]; 0.5 h): 0/1; scMET (300) N/F, animals active over tested ([8]; 4.0 h): 0/0 |
| Fc1ccc(C2(NCCN3CCCC3)CC3CCC2C3)cc1 (stereo not shown) [Compound 5f] | > 10 | > 10 | > 10 | 0.226 | 2.11 | > 10 | 0/1 0/1 | 0/1 0/1 | 1/3 | 0/1 | 0/1 0/1 | 0/1 0/1 | 0/1 0/1 | 0/1 0/1 | Death | 0/4 | 0/2 | 5/8 | 0/4 | 4/4 / | % inhibition of 1 nM [3H] (+)-MK-801 [1]: greater than 90%; IC50 [1]: 8.66 ± 2.56 µM; Ki [1]: 5.82 µM; Ki [5, 17]: > 10 µM; Ki [6, 18]: 4.61 µM; Ki (Sigma1; [19]): > 10 µM; Ki (Sigma2; [20]): > 10 µM; TOX comments (mice; 100 mg/kg, 0.5 h): Clonic seizures |
| CN1CC[C@@]23CCCC[C@@H]2[C@@H]1Cc1ccc(O)cc13 [DX, dextrophan] | – | – | – | – | – | – | – | – | – | – | – | – | – | – | – | – | – | – | – | – | activity / affinity at NMDA (in words) [10]: μM affinity |
